# Experimental data: ChEMBL document CHEMBL1795318, “Development of tetrahydroisoquinoline-based hydroxamic acid derivatives: potent histone deacetylase inhibitors with marked in vitro and in vivo antitumor activities” (J Med Chem, 2011)
# Activity calls are given as the source filed them. No cut-off for these calls is given here.
# Assays:
# Histone deacetylase 8 = biological target: T1, Histone deacetylase 8 (Homo sapiens, UniProt Q9BY41); assay: Inhibition of HDAC8 after 30 mins by fluorescence microplate reader
# T1 sequence (Q9BY41 whole entry): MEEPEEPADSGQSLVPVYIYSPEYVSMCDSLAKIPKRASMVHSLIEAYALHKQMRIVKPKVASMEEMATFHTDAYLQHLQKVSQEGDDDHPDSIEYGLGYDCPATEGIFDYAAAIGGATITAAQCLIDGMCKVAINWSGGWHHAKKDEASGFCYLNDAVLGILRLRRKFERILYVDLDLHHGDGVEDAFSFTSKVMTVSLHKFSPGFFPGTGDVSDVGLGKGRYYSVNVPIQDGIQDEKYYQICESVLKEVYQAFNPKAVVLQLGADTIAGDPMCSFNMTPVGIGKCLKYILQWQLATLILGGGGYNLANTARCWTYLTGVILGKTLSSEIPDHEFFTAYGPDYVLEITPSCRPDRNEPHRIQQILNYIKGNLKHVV
# Summary of the method: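 HDAC8 mixed with compound at various concentrations, fluorogenic substrate added, 37 °C for 30 min; stopped with developer containing trypsin and TSA. Fluorescence read after 20 min (ex 390/em 460 nm); inhibition relative to control wells, IC50 by regression of concentration/inhibition data; mean ± SD of at least three determinations.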
# NB-4 = assay: Cytotoxicity against human NB4 cells after 48 hrs by MTT assay; assay type: functional, cell-based; conditions: NB-4, 48 h
# Histone deacetylase = assay: Inhibition of HDAC in human HeLa cell nuclear extract after 30 mins by fluorescence microplate reader; assay type: protein assay
# HeLa = assay: Cytotoxicity against human HeLa cells after 48 hrs by MTT assay; assay type: functional, cell-based
# K562 = assay: Cytotoxicity against human K562 cells after 48 hrs by MTT assay; assay type: functional, cell-based; conditions: K562, 48 h
# HL-60 = assay: Cytotoxicity against human HL60 cells after 48 hrs by MTT assay; assay type: functional, cell-based; conditions: HL-60, 48 h
# [1] = biological target: T2, Protein deacetylase HDAC6 (Homo sapiens, UniProt Q9UBN7); assay: Inhibition of HDAC6 in human HeLa cell nuclear extract after 30 mins by fluorescence microplate reader
# T2 sequence (Q9UBN7 whole entry): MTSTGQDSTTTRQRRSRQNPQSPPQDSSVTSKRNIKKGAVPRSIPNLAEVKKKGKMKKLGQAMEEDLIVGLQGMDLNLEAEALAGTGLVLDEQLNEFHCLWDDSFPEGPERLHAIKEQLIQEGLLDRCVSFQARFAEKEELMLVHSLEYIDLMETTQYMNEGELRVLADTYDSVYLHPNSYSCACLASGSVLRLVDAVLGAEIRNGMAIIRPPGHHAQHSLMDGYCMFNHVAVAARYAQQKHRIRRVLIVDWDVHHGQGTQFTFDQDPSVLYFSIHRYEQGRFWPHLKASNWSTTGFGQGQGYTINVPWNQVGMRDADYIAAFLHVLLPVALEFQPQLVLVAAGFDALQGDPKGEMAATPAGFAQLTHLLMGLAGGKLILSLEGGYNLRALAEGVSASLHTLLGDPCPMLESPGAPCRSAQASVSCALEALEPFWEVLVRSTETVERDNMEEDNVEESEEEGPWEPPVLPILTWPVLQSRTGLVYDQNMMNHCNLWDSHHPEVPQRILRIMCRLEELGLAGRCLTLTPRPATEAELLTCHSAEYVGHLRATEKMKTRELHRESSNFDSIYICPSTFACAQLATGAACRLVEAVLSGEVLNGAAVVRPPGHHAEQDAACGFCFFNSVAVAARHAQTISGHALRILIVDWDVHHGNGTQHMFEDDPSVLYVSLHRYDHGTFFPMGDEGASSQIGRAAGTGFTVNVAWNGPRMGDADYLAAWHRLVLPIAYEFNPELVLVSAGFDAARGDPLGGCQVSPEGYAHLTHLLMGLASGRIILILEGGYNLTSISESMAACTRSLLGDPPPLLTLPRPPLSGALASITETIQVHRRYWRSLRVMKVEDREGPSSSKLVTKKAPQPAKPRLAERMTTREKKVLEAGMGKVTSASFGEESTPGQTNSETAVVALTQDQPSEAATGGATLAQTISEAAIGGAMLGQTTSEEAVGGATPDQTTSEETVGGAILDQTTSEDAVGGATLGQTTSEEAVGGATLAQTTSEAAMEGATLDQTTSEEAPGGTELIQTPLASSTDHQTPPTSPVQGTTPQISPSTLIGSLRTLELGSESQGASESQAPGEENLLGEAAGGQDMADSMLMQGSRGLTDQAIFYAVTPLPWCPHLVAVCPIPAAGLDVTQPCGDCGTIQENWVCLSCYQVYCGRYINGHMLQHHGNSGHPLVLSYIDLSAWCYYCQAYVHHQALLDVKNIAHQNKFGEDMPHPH
# MDA-MB-231 [2] = assay: Cytotoxicity against human MDA-MB-231 cells after 48 hrs by MTT assay; assay type: functional, cell-based; conditions: MDA-MB-231, 48 h
# MDA-MB-231 [3] = assay: Antitumor activity against human MDA-MB-231 cells xenografted in athymic nude mouse assessed as tumor growth delay at 90 mg/kg, ip qd for 21 days; assay type: functional, organism-based; parameters: dose 90 mg/kg
# MDA-MB-231 [4] = assay: Antitumor activity against human MDA-MB-231 cells xenografted in athymic nude mouse assessed as tumor growth inhibition at 90 mg/kg, ip qd for 21 days; assay type: functional; conditions: route intraperitoneal
# A549 = assay: Cytotoxicity against human A549 cells after 48 hrs by MTT assay; assay type: functional, cell-based; conditions: A549, 48 h
# Summary of the method: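 Cells kept in RPMI1640 with 10% FBS, 37 °C, 5% CO₂; seeded day before dosing, grown ≥4 h, treated with a concentration series for 48 h. MTT 0.5% solution added, 4 h further; formazan dissolved in DMSO 15 min, absorbance at 570 nm. Mean of three experiments.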
smiles,measurement,setting,value
COc1ccc(NC(=O)[C@@H]2Cc3ccc(OCC(=O)NO)cc3CN2C(=O)[C@H](C)N)cc1,IC50,Histone deacetylase 8,1.28 µM
COc1ccc(NC(=O)[C@@H]2Cc3ccc(OCC(=O)NO)cc3CN2C(=O)[C@@H]2CCCN2)cc1,IC50,Histone deacetylase 8,0.481 µM
COc1ccc(NC(=O)[C@@H]2Cc3ccc(OCC(=O)NO)cc3CN2C(=O)[C@@H](N)CC(C)C)cc1,IC50,Histone deacetylase 8,0.675 µM
O=C(COc1ccc2c(c1)CN(C(=O)CCc1ccccc1)[C@H](C(=O)NCCc1ccccc1)C2)NO,IC50,Histone deacetylase 8,0.692 µM
CC[C@H](C)[C@H](NC(=O)[C@@H]1CCCN1)C(=O)N1Cc2cc(OCC(=O)NO)ccc2C[C@H]1C(=O)Nc1ccc(OC)cc1.Cl,IC50,NB-4,9.28 µM
same,IC50,Histone deacetylase,0.108 µM
same,IC50,HeLa,> 200 µM
same,IC50,K562,6.59 µM
same,IC50,Histone deacetylase 8,0.047 µM
same,IC50,HL-60,69.8 µM
same,IC50,[1],0.191 µM
CC[C@H](C)[C@H](N)C(=O)N1Cc2cc(OCC(=O)NO)ccc2C[C@H]1C(=O)Nc1ccc(OC)cc1,IC50,Histone deacetylase 8,1.04 µM
CC[C@H](C)[C@@H](CN1Cc2cc(OCC(=O)NO)ccc2C[C@H]1C(=O)Nc1ccc(OC)cc1)NC(=O)CC(C)(C)C,IC50,NB-4,5.57 µM
same,IC50,Histone deacetylase,0.297 µM
same,IC50,HeLa,63.5 µM
same,IC50,MDA-MB-231 [2],2.54 µM
same,Activity,MDA-MB-231 [3],Active
same,IC50,K562,10 µM
same,T/C,MDA-MB-231 [4],87%
same,IC50,Histone deacetylase 8,0.333 µM
same,IC50,HL-60,25.7 µM
same,IC50,[1],0.158 µM
COc1ccc(NC(=O)[C@@H]2Cc3ccc(OCC(=O)NO)cc3CN2CCCc2ccccc2)cc1,IC50,Histone deacetylase 8,1.72 µM
COc1ccc(NC(=O)[C@@H]2Cc3ccc(OCC(=O)NO)cc3CN2C(=O)[C@@H](N)Cc2ccccc2)cc1,IC50,Histone deacetylase 8,0.368 µM
COc1ccc(NC(=O)[C@@H]2Cc3ccc(OCC(=O)NO)cc3CN2C(=O)CN)cc1,IC50,Histone deacetylase 8,2.14 µM
COc1ccc(NC(=O)[C@@H]2Cc3ccc(OCC(=O)NO)cc3CN2C(=O)[C@H](CC(C)C)NC(=O)OC(C)(C)C)cc1,IC50,Histone deacetylase 8,0.163 µM
COc1ccc(NC(=O)[C@@H]2Cc3ccc(OCC(=O)NO)cc3CN2C(=O)[C@H](C)NC(=O)OC(C)(C)C)cc1,IC50,Histone deacetylase 8,0.182 µM
CC[C@H](C)[C@H](NC(=O)C1CCNCC1)C(=O)N1Cc2cc(OCC(=O)NO)ccc2C[C@H]1C(=O)Nc1ccc(OC)cc1.Cl,IC50,NB-4,> 200 µM
same,IC50,Histone deacetylase,0.071 µM
same,IC50,HeLa,102 µM
same,IC50,K562,51.7 µM
same,IC50,Histone deacetylase 8,1.44 µM
same,IC50,[1],0.169 µM
COc1ccc(NC(=O)[C@@H]2Cc3ccc(OCC(=O)NO)cc3CN2C(=O)[C@@H](N)Cc2ccc(O)cc2)cc1,IC50,Histone deacetylase 8,0.634 µM
COc1ccc(NC(=O)[C@@H]2Cc3ccc(OCC(=O)NO)cc3CN2C(=O)[C@@H]2CCCN2C(=O)OC(C)(C)C)cc1,IC50,Histone deacetylase 8,0.212 µM
COc1ccc(NC(=O)[C@@H]2Cc3ccc(OCC(=O)NO)cc3CN2C(=O)CCc2ccccc2)cc1,IC50,MDA-MB-231 [2],1.52 µM
same,IC50,A549,4.8 µM
same,IC50,Histone deacetylase 8,0.502 µM
